Experiments:
Details in all cases: stereoisomer not certain
OR10A4 (Homo sapiens) = target: T1, OR10A4 (Homo sapiens) (UniProt Q9H209)
T1 sequence (whole entry): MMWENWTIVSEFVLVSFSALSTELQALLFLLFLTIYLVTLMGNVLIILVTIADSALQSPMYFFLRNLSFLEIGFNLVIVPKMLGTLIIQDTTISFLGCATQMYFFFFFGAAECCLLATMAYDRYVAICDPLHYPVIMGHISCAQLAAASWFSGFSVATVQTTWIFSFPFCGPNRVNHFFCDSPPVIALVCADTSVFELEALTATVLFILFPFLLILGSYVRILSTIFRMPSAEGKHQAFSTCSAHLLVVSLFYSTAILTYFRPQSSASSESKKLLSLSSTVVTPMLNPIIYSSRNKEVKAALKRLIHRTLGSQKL
Procedure, shortened: (§1)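 Transient luciferase assays in mammalian cell lines were common, though methods varied by source. The values come from published papers and their supplementary material, with extra details from the original authors when needed. Responsive refers to a measured signal the original authors judged statistically different from baseline, and non-responsive (inactive) to the remainder.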

OR10A5 (Homo sapiens) = target: T2, OR10A5 (Homo sapiens) (UniProt Q9H207)
T2 sequence (whole entry): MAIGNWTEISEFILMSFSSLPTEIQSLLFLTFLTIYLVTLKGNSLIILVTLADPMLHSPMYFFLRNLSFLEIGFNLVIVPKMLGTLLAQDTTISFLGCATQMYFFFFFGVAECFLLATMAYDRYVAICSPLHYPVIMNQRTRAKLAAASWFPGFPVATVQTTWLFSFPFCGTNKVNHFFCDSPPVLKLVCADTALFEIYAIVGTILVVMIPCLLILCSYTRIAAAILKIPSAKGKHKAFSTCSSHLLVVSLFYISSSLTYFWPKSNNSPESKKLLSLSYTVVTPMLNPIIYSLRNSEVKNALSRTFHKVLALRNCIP
Procedure, shortened: as §1

OR10A6 (Homo sapiens) = target: T3, OR10A6 (Homo sapiens) (UniProt Q8NH74)
T3 sequence (whole entry): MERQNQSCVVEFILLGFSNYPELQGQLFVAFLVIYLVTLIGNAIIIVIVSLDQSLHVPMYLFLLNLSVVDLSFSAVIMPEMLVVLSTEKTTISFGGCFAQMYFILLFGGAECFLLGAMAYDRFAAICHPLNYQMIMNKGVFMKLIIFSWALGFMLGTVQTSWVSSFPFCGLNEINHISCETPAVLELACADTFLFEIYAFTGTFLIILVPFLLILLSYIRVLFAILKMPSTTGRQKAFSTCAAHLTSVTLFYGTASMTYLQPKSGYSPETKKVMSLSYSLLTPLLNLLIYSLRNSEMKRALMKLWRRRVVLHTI
Procedure, shortened: as §1

OR10A7 (Homo sapiens) = target: T4, OR10A7 (Homo sapiens) (UniProt Q8NGE5)
T4 sequence (whole entry): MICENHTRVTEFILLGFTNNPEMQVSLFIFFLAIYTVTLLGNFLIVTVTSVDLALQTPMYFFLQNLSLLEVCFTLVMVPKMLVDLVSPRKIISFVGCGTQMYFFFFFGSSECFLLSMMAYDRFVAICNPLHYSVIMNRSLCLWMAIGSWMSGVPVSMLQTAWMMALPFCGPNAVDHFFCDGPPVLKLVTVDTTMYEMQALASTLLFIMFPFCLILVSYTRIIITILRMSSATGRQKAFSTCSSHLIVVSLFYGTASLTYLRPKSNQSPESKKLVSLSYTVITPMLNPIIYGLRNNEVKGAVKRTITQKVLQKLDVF
Procedure, shortened: as §1

OR10AC1 (Homo sapiens) = OR10AC1 (Homo sapiens) (UniProt Q8NH08)
Procedure, shortened: as §1

OR10AD1 (Homo sapiens) = target: T5, OR10AD1 (Homo sapiens) (UniProt Q8NGE0)
T5 sequence (whole entry): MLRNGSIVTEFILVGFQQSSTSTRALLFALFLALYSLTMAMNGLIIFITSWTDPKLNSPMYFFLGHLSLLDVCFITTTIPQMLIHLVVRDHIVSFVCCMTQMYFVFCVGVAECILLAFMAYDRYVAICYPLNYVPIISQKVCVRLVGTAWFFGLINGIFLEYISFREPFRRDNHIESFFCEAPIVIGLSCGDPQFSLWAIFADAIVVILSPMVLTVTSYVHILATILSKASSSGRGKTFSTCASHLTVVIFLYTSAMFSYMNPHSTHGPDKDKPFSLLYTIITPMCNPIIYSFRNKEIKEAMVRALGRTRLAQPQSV
Procedure, shortened: as §1

OR10AG1 (Homo sapiens) = target: T6, OR10AG1 (Homo sapiens) (UniProt Q8NH19)
T6 sequence (whole entry): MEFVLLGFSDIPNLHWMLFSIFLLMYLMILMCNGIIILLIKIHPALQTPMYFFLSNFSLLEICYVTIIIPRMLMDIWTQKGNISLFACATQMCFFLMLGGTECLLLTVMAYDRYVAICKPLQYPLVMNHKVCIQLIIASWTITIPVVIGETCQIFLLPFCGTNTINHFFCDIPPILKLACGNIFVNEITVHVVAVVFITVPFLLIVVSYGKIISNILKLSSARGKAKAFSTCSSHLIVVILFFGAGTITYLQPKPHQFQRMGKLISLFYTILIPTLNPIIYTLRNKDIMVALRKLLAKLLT
Procedure, shortened: as §1

OR10C1 (Homo sapiens) = target: T7, OR10C1 (Homo sapiens) (UniProt Q96KK4)
T7 sequence (whole entry): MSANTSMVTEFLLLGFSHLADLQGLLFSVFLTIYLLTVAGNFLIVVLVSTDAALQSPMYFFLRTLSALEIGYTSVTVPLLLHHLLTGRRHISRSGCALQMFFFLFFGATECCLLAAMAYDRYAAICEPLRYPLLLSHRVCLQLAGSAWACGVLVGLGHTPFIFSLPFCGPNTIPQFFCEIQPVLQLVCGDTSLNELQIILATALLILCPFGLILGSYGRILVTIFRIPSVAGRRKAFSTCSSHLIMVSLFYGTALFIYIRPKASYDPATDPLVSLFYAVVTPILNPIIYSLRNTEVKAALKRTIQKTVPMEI
Procedure, shortened: as §1

OR10G2 (Homo sapiens) = target: T8, OR10G2 (Homo sapiens) (UniProt Q8NGC3)
T8 sequence (whole entry): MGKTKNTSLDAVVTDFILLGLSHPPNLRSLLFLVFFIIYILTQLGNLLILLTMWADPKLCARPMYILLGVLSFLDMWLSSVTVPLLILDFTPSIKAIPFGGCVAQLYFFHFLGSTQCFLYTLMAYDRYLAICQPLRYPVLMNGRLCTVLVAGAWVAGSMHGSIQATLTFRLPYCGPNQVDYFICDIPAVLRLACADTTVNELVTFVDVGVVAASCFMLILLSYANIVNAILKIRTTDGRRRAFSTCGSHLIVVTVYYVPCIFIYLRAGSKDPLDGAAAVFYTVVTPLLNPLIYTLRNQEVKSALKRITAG
Procedure, shortened: as §1

OR10G3 (Homo sapiens) = target: T9, OR10G3 (Homo sapiens) (UniProt Q8NGC4)
T9 sequence (whole entry): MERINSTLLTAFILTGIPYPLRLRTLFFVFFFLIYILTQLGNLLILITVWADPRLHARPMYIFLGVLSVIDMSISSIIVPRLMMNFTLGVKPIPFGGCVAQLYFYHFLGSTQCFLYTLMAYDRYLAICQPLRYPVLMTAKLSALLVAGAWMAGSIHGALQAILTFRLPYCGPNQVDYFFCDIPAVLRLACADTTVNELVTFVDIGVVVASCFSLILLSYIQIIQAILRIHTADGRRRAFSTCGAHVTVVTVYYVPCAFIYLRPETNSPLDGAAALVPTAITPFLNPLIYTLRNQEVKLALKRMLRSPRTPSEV
Procedure, shortened: as §1

OR10G4 (Homo sapiens) = target: T10, OR10G4 (Homo sapiens) (UniProt Q8NGN3)
T10 sequence (whole entry): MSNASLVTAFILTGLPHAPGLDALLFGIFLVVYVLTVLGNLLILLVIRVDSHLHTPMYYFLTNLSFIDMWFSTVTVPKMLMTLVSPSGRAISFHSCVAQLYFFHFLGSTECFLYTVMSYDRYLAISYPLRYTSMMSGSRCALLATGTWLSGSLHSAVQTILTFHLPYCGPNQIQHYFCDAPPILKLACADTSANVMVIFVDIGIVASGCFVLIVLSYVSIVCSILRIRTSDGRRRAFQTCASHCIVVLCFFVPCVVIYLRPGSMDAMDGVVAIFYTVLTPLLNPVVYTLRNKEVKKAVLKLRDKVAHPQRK
Procedure, shortened: as §1

OR10G6 (Homo sapiens) = target: T11, OR10G6 (Homo sapiens) (UniProt Q8NH81)
T11 sequence (whole entry): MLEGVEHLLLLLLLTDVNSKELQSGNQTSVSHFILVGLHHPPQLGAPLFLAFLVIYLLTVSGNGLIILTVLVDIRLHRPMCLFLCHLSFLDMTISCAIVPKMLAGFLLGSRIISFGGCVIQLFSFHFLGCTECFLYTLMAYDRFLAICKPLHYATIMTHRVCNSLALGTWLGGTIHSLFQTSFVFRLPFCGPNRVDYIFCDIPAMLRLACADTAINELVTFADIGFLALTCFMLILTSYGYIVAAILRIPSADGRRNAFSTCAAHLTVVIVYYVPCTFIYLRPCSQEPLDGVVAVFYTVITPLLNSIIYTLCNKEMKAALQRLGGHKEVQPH
Procedure, shortened: as §1

OR10G7 (Homo sapiens) = target: T12, OR10G7 (Homo sapiens) (UniProt Q8NGN6)
T12 sequence (whole entry): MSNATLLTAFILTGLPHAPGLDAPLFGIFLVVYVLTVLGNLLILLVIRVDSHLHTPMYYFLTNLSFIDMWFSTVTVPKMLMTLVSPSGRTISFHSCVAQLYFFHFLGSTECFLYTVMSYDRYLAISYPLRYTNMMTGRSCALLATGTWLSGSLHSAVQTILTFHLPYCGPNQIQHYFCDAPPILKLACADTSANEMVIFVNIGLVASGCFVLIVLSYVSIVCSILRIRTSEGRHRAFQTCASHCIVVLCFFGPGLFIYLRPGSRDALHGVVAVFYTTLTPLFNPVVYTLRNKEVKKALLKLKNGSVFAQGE
Procedure, shortened: as §1

OR10G8 (Homo sapiens) = target: T13, OR10G8 (Homo sapiens) (UniProt Q8NGN5)
T13 sequence (whole entry): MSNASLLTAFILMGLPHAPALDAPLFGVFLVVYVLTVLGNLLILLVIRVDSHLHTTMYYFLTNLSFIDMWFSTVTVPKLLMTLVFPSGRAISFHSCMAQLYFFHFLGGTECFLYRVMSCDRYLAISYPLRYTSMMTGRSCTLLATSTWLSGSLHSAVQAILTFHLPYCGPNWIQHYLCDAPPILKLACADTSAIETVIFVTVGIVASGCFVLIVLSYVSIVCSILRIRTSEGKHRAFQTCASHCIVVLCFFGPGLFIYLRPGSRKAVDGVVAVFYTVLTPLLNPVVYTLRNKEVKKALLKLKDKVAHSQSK
Procedure, shortened: as §1

OR10G9 (Homo sapiens) = target: T14, OR10G9 (Homo sapiens) (UniProt Q8NGN4)
T14 sequence (whole entry): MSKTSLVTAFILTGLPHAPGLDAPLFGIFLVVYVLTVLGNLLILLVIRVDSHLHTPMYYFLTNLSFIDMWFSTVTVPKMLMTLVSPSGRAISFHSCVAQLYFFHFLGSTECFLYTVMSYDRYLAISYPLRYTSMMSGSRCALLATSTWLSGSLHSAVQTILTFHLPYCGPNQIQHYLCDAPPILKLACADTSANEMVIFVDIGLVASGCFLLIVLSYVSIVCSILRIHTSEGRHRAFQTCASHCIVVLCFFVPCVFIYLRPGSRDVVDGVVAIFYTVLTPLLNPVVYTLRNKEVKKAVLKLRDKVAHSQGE
Procedure, shortened: as §1

OR10H1 (Homo sapiens) = target: T15, OR10H1 (Homo sapiens) (UniProt Q9Y4A9)
T15 sequence (whole entry): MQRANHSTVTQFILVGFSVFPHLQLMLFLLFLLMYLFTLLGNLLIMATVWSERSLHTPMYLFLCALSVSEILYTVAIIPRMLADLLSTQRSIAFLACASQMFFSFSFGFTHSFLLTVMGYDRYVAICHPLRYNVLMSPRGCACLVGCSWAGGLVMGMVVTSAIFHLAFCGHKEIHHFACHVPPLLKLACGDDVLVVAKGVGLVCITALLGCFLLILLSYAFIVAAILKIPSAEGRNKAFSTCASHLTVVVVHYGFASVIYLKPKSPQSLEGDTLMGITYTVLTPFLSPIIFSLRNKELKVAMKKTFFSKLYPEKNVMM
Procedure, shortened: as §1

OR10H2 (Homo sapiens) = target: T16, OR10H2 (Homo sapiens) (UniProt O60403)
T16 sequence (whole entry): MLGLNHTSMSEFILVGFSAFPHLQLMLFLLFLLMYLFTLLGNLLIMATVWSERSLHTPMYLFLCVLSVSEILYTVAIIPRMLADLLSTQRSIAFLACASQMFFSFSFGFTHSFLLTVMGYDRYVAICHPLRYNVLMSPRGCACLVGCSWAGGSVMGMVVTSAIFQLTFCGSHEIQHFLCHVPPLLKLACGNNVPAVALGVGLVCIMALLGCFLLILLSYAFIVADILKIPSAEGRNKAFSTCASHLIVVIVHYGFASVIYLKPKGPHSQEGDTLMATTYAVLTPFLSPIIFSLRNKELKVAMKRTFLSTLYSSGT
Procedure, shortened: as §1

OR10H3 (Homo sapiens) = target: T17, OR10H3 (Homo sapiens) (UniProt O60404)
T17 sequence (whole entry): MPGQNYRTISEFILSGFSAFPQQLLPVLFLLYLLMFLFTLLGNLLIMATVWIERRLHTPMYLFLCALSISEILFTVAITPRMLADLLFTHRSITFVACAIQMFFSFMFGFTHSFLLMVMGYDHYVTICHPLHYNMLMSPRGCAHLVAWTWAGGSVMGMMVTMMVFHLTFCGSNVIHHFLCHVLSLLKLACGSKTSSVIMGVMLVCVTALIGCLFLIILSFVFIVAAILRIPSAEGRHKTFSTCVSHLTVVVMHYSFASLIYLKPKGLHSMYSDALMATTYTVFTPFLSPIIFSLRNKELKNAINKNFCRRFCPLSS
Procedure, shortened: as §1

Measured: odorant receptor agonist call;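 also: active if original authors judged signal statistically different from baseline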

Chain of OR10AC1 (Homo sapiens) (Q8NH08 whole entry): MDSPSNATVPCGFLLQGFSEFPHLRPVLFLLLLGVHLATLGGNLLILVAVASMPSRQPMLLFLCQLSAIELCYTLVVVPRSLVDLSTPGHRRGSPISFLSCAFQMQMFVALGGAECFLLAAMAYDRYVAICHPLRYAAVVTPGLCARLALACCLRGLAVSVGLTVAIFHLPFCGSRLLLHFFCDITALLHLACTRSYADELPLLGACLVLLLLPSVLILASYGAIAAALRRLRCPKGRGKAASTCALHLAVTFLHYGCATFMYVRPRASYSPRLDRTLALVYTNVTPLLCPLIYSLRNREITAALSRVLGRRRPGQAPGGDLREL

CC1CCCCCCCCCCCCC(=O)C1 (stereo not drawn)
inactive: all assays above

From the M2OR odorant receptor database
